Experimental findings from ChEMBL document CHEMBL5653630, “Activation of the p53-MDM4 regulatory axis defines the anti-tumour response to PRMT5 inhibition through its role in regulating cellular splicing” (Sci Rep, 2018) are described below.

In test [1] the test system is Z-138. Briefly: Induction of cell cycle arrest in human Z138 cells assessed as accumulation of cells at G1 phase cells measured upto 1000 nM by propidium iodide staining based flow cytometric analysis. The class given is functional. The note with it: time 1-10 day, TDE = time-dependent effect.
A further test has as its system JVM-2. In words: Induction of apoptosis in human JVM-2 cells assessed as dead cells incubated for 6 days by annexin-V/FITC propidium iodide staining based flow cytometry analysis. Type of test: functional, cell-based. Particulars: dose <= 5000.0 nM, time 6.0 day. Background: In flow cytometry, cells or beads pass a laser one at a time.
For test [2], the system named is Z-138. In words: Induction of apoptosis in human Z138 cells assessed as early apoptotic cells incubated for 6 days by annexin-V/FITC propidium iodide staining based flow cytometry analysis. Particulars: dose 200.0 nM, time 6.0 day. The class given is functional, cell-based.
For test [3], the system named is Z-138. Briefly: Induction of cell cycle arrest in human Z138 cells assessed as decrease in 4n cell population measured upto 1000 nM measured for 2 to 5 days by propidium iodide staining based flow cytometric analysis. Type of test: functional. The note with it: time 2-5 day.
Test [4] relates to Z-138. In words: Antitumor activity against human Z138 cells xenografted in mouse assessed as reduction in tumor volume at 200 mg/kg, po qd pretreated for 21 days followed by treatment holiday for 10 days and further compound treatment for 2 weeks starting from day 32 followed by 1 week treatment holiday. Type of test: functional, organism-based. Particulars: time 52.0 day. A general note: Xenograft models place foreign cells or tissue in a host animal.

In the next test the test system is SW48. Briefly: Antiproliferative activity against human SW48 cells assessed as cell growth inhibition incubated for 10 days. Type of test: functional. Particulars: SW48, 240 h, time 10 day.
A further test relates to SW480. In words: Antiproliferative activity against human SW480 cells assessed as cell growth inhibition incubated for 10 days. The class given is functional. The note with it: SW480, 240 h, time 10 day.
For another test, the system named is Calu-6. Briefly: Antiproliferative activity against human Calu-6 cells assessed as cell growth inhibition incubated for 10 days. The class given is functional. Particulars: Calu-6, 240 h, time 10 day. The method in brief:
(§1)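 Outsourced panel run in 384-well plates. Cells were grown in RPMI-1640/10% FBS or a special medium at 37°C, 5% CO2. Compound was added 24 h after seeding as a 10-point, 3.16-fold series in 0.1% DMSO. Medium was refreshed and cells re-dosed at 168 h, with a time-zero plate kept. At 240 h cells were fixed, nuclei stained and imaged. gIC50 is growth midway between untreated and time zero, from a 4-parameter fit.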

A further test relates to SK-N-FI. Briefly: Antiproliferative activity against human SK-N-FI cells assessed as cell growth inhibition incubated for 10 days. Type of test: functional. Particulars: 240 h, time 10 day.
In test [5] the test system is Z-138. Briefly: Induction of cell cycle arrest in p53 knockout human Z138 cells assessed as accumulation of cells at G1 phase at 50 to 500 nM incubated for 4 days. Type of test: functional, cell-based. Particulars: dose 50-500 nM, time 4.0 day.
In test [6] the target is Protein arginine N-methyltransferase 5 (Homo sapiens) (UniProt O14744). In words: Inhibition of PRMT5 in human Z138 cells expressing full length MDM4 assessed as induction of p21 at 1 uM incubated for 4 days by Western blot analysis. Particulars: time 4.0 day. Type of test: cell-based. Background: Immunoblotting shows a protein as a band on a membrane.
The next test concerns C32. In words: Antiproliferative activity against human C32 cells assessed as cell growth inhibition incubated for 10 days. The class given is functional. Particulars: C32, 240 h, time 10 day. The method in brief:
(§2)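 Cells kept in RPMI-1640 with 10% FBS, 2 mM L-alanyl-L-glutamine and 1 mM Na pyruvate (or a special medium) at 37°C, 5% CO2. Compound added 24 h after seeding, 10 concentrations in 3.16-fold dilution, 0.1% DMSO final. Medium replaced and cells re-dosed at 168 h; 240 h incubation. Nuclei fixed, dye-stained and imaged. gIC50 = growth midway between untreated and time-zero cell counts, from a 4-parameter fit.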

Test [7] is described as follows: Antiproliferative activity against human C32TG cells assessed as cell growth inhibition incubated for 10 days. The class given is functional. Particulars: 240 h, time 10 day. The method in brief: as §2
The subject of a further test is MCF7. In words: Antiproliferative activity against human MCF7 cells assessed as cell growth inhibition incubated for 6 days by celltiter-glo assay. The class given is functional. The note with it: MCF7, 144 h, time 6 day. In outline: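 Cells seeded in 384-well plates at an optimized density and held 24 h. CellTiter-Glo luminescence read at Day 0 and Day 6. Four-parameter fit. gIC50 = midpoint of the growth window between DMSO and T0. Curves required ≥1.5 population doublings.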

A further test has as its system SH-4. In words: Antiproliferative activity against human SH-4 cells assessed as cell growth inhibition incubated for 10 days. The class given is functional. The note with it: SH-4, 240 h, time 10 day.
A short description of test [8]: Antiproliferative activity against human KHOS-240S cells assessed as cell growth inhibition incubated for 10 days. The class given is functional. Particulars: 240 h, time 10 day. The method in brief:
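Eurofins-panel 10-day assay in 384-well plates. Cells grown in RPMI-1640 with 10% FBS, 2 mM L-alanyl-L-glutamine and 1mM Na pyruvate, or a special medium, at 37°C in 5% CO₂. Compound added 24 h after seeding, 10-point 3.16-fold series in 0.1% DMSO. Medium replaced and compound re-dosed at 168 h. Nuclei fixed and stained after 240 h, then imaged to give a relative cell count. gIC50 is the concentration giving growth midway between untreated and time-zero counts, from a 4-parameter fit.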

Another test deals with NCI-H69. In words: Antiproliferative activity against human NCI-H69 cells assessed as cell growth inhibition incubated for 10 days. Type of test: functional. Particulars: NCI-H69, 240 h, time 10 day.
The next test concerns 786-0. In words: Antiproliferative activity against human 786-0 cells assessed as cell growth inhibition incubated for 10 days. The class given is functional. The note with it: 786-0, 240 h, time 10 day. In outline:
as §2

For another test, the system named is DB. In words: Antiproliferative activity against human DB cells assessed as cell growth inhibition incubated for 10 days. The class given is functional. Particulars: 240 h, time 10 day. In outline:
as §1

The subject of the next test is MES-SA. In words: Antiproliferative activity against human MES-SA cells assessed as cell growth inhibition incubated for 10 days. The note with it: 240 h, time 10 day. The class given is functional.
Test [9] is described as follows: Antiproliferative activity against human A7 cells assessed as cell growth inhibition incubated for 10 days. The class given is functional. Particulars: A7, 240 h, time 10 day. The method in brief: as §2
The test system of a further test is EB-3. In words: Antiproliferative activity against human EB-3 cells assessed as cell growth inhibition incubated for 10 days. The note with it: EB-3, 240 h, time 10 day. Type of test: functional. In outline:
as §1

Test [10] can be described thus: Antiproliferative activity against human OE21 cells assessed as cell growth inhibition incubated for 10 days. The class given is functional. The note with it: OE21, 240 h, time 10 day.
Test [11] in a line: Antiproliferative activity against human HUH-6-clone5 cells assessed as cell growth inhibition incubated for 10 days. Type of test: functional. The note with it: HUH-6-clone5, 240 h, time 10 day. In outline:
as §1

Another test relates to BeWo. Briefly: Antiproliferative activity against human BeWo cells assessed as cell growth inhibition incubated for 10 days. Type of test: functional. The note with it: 240 h, time 10 day. The method in brief: as §2
In another test the test system is OVCAR-3. In words: Antiproliferative activity against human OVCAR-3 cells assessed as cell growth inhibition incubated for 10 days. Type of test: functional. The note with it: OVCAR-3, 240 h, time 10 day.
A further test has as its system NCI-H292. Briefly: Antiproliferative activity against human NCI-H292 cells assessed as cell growth inhibition incubated for 10 days. The note with it: NCI-H292, 240 h, time 10 day. Type of test: functional.
The test system of another test is SAOS-2. In words: Antiproliferative activity against human SAOS-2 cells assessed as cell growth inhibition incubated for 10 days. The class given is functional. The note with it: SAOS-2, 240 h, time 10 day.
In the next test the test system is COLO 320DM. In words: Antiproliferative activity against human Colo 320DM cells assessed as cell growth inhibition incubated for 10 days. Type of test: functional. The note with it: 240 h, time 10 day. The method in brief:
as §1

The nature of test [12]: Antiproliferative activity against human CML-T1 cells assessed as cell growth inhibition incubated for 10 days. Type of test: functional. The note with it: CML-T1, 240 h, time 10 day. The method in brief: as §2
The target in test [13] is Protein arginine N-methyltransferase 5 (Homo sapiens) (UniProt O14744). In words: Inhibition of PRMT5 in human Z138 cells assessed as effect on FUBP1 level by measuring fold change by LC-MS/MS analysis relative to control. Type of test: cell-based.
Another test has as its system U2OS. In words: Antiproliferative activity against human U2OS cells assessed as cell growth inhibition incubated for 10 days. Particulars: 240 h, time 10 day. The class given is functional.

Molecules are shown by their SMILES. Calls of active or inactive are those of the source. No cut-off for these calls is given here.

Chain of Protein arginine N-methyltransferase 5 (Homo sapiens) (O14744 whole entry): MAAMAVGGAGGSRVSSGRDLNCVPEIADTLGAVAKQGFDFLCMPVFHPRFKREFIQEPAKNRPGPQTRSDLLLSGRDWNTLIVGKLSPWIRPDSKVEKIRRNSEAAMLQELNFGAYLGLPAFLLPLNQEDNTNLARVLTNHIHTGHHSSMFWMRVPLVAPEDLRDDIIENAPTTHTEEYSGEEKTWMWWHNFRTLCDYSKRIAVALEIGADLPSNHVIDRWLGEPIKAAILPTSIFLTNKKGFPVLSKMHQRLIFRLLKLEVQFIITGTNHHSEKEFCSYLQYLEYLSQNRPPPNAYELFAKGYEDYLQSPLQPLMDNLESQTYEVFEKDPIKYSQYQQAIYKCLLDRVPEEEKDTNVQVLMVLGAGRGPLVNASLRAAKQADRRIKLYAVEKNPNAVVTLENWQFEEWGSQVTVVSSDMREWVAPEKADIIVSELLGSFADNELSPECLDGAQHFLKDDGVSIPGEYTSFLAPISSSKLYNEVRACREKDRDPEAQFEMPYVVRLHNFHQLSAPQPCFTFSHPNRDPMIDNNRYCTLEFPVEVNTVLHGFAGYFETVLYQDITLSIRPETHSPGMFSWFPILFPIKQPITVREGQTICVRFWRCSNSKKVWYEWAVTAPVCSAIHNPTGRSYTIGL

Take `CC(=O)N1CCC(Nc2cc(C(=O)NC[C@H](O)CN3CCc4ccccc4C3)ncn2)CC1` [PEMRAMETOSTAT]: the Activity result in the test on Z-138 [1] was “Tde”; in the test on JVM-2 it was “Dose-Dependent Effect”; with Z-138 [2], “Dose-Dependent Effect”. The outcome in the test with Z-138 [3] and with Z-138 [4] was Active.

As a reminder, the GI50 is the concentration giving 50% growth inhibition. As to `O=C(NC[C@H](O)CN1CCc2ccccc2C1)c1ccnc(NC2CCC2)c1`, the 50% growth inhibitory concentration (GI50) in the test with SW48 stood at 10000 nM; in the test on SW480, 413 nM; in the test with Calu-6 it was 206 nM; in the test on SK-N-FI, 308 nM; in the test on C32 it was 14.1 nM; in test [7], 103 nM. Also, the GI50 in the test on MCF7 amounted to 215 nM; in the test on SH-4, 75.2 nM; in test [8], 124 nM; in the test on NCI-H69, 144 nM; in the test on 786-0, 20.3 nM; with DB, 2.51 nM. The GI50 came out at 72 nM in the test on MES-SA; 36.7 nM in test [9]; 299 nM in the test with EB-3; 146 nM in [10]; 361 nM in test [11]; 1090 nM in the test on BeWo. Further, the 50% growth inhibitory concentration (GI50) with OVCAR-3 amounted to 51.4 nM; in the test on NCI-H292, 166 nM; in the test on SAOS-2, 48.2 nM; in the test on COLO 320DM, 82.5 nM; in test [12], 16.1 nM; with U2OS, 485 nM. Besides, the result in the test with Z-138 [5] was Active. Besides, in test [6], the inhibition entry is “inactive”. For the same molecule, the fold change (FC) in [13] was -6.6.
